Key:
[1] = Drug uptake in Sprague-Dawley rat brain at 30 mg/kg, po measured at 2 hrs post dose by LC/MS-MS analysis; format: ADME, organism-based; details: read-out: Drug uptake
Outline: (§1)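 Male rats given 30 mg/kg orally in 0.15% docusate sodium/2% PVP-K/97.85% water. Plasma and brain were sampled at a single time point after dosing. Brain was diluted 1:2 (vol/weight) with water before homogenization (dilution factor 3). Concentrations were measured by LC/MS−MS after acetonitrile protein precipitation. Values are the average of three animals; B/P is the brain to plasma ratio.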

[2] = biological target: T1, 5-hydroxytryptamine receptor 2B (Homo sapiens, UniProt P41595); assay: Agonist activity at recombinant human 5-HT2B receptor expressed in HEK293E cells assessed as induction of intracellular Ca2+ levels after 90 secs by Fluo-4-dye based FLIPR assay; format: cell-based, HEK293
T1 sequence (P41595 whole entry, canonical isoform): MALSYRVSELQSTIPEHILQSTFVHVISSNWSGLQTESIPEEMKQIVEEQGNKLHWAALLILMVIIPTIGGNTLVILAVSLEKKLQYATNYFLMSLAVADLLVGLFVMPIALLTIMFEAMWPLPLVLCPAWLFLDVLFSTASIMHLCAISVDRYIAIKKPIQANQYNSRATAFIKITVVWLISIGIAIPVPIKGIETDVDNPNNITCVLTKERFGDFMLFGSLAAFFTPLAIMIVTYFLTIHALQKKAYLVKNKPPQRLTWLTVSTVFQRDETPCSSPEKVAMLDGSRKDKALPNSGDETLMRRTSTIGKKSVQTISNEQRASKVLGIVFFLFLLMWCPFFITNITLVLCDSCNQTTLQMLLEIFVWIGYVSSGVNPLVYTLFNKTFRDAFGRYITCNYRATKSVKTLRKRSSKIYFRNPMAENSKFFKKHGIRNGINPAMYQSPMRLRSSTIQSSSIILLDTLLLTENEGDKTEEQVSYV
Outline: (§2)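 HEK293E cells stably expressing human receptor (VNV isoform for 5-HT2C; ~400−795 fmol/mg protein), grown in DMEM with 10% dialyzed FBS and G418. Cells plated at 20 000/well in serum-free DMEM overnight at 37 °C, then loaded 1 h at room temperature with 5 μM Fluo-4 in HBSS/25 mM HEPES. Eleven compound concentrations added on FLIPR, Ca2+ signal read for 90 s. EC50 from a four-parameter logistic fit, at least triplicate.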

[3] = biological target: 5-hydroxytryptamine receptor 2A (Homo sapiens, UniProt P28223); assay: Agonist activity at recombinant human 5-HT2A receptor expressed in HEK293E cells assessed as induction of intracellular Ca2+ levels after 90 secs by Fluo-4-dye based FLIPR assay; format: cell-based, HEK293; outline: as §2
5-hydroxytryptamine receptor 2A, sequence (P28223 whole entry): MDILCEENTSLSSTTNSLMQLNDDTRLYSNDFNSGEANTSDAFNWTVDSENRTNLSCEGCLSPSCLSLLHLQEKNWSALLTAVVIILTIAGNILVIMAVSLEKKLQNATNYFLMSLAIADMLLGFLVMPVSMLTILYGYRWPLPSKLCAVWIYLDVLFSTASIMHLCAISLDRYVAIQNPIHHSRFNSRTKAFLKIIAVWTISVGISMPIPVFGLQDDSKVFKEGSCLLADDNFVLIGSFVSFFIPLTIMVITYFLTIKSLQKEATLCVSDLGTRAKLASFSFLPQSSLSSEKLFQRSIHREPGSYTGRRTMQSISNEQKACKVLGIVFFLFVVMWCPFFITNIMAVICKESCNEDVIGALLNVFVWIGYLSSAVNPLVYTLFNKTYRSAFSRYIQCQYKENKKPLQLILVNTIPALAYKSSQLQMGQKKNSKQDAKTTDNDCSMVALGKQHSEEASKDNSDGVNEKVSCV

[4] = biological target: T2, 5-hydroxytryptamine receptor 2C (Homo sapiens) (UniProt P28335); assay: Intrinsic activity at recombinant human 5-HT2C receptor expressed in HEK293E cells assessed as induction of intracellular Ca2+ levels after 90 secs by Fluo-4-dye based FLIPR assay relative to serotonin; format: functional, cell-based; details: HEK293
T2 sequence (whole entry): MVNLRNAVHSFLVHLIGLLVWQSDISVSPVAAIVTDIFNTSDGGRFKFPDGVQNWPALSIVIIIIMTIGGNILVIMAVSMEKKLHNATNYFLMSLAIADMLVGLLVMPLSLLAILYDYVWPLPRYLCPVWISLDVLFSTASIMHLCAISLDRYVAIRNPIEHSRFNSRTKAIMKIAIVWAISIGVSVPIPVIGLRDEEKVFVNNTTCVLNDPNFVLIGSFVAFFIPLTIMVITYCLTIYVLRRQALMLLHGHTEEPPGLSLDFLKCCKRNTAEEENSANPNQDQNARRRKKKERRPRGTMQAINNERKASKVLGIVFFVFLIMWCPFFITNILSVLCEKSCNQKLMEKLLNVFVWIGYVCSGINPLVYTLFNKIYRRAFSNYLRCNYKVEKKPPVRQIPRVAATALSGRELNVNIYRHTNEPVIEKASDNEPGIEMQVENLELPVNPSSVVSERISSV
Outline: (§3)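 FLIPR Fluo-4 Ca2+ assay in HEK293E cells stably expressing the human receptor (VNV isoform for 5-HT2C), eleven-point concentration series, 90 s read. Response normalized to 3 μM serotonin on the same plate (defined as IA = 1). Intrinsic activity taken from a four-parameter logistic fit.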

[5] = biological target: T3, 5-hydroxytryptamine receptor 2C (Homo sapiens, UniProt P28335); assay: Agonist activity at recombinant human 5-HT2C receptor expressed in HEK293E cells assessed as induction of intracellular Ca2+ levels after 90 secs by Fluo-4-dye based FLIPR assay; format: functional, cell-based, HEK293; outline: as §2
T3 sequence (P28335 whole entry): T2 sequence (whole entry)

[6] = Metabolic stability in human liver microsomes assessed as parent compound remaining at […] after 10 mins; format: ADME, microsome; details: read-out: Stability
[7] = Metabolic stability in rat liver microsomes assessed as parent compound remaining at […] after 10 mins; format: ADME, microsome; details: read-out: Stability
[8] = Permeability of compound at pH 5.5 by PAMPA; format: physicochemical; details: read-out: permeability
[9] = Permeability of compound at pH 7.4 by PAMPA; format: physicochemical; details: read-out: permeability
[10] = Permeability across basolateral to apical side in human Caco2 cells; format: ADME, cell-based; details: Caco-2, read-out: permeability
[11] = Permeability across apical to basolateral side in human Caco2 cells; format: ADME, cell-based; details: Caco-2, read-out: permeability
[12] = Efflux ratio of permeability across basolateral to apical side in human Caco2 cells; format: ADME, cell-based; details: Caco-2
[13] = Protein binding in human plasma; format: ADME, cell-free; details: read-out: PPB (converted)
[14] = Protein binding in rat plasma; format: ADME, cell-free; details: read-out: PPB (converted)
[15] = Half life in human microsomes; format: ADME, Microsome
[16] = Half life in rat microsomes; format: ADME, Microsome
[17] = Plasma concentration in Sprague-Dawley rat at 30 mg/kg, po measured at 2 hrs post dose by LC/MS-MS analysis; format: ADME, organism-based; outline: as §1
[18] = Ratio of drug uptake in Sprague-Dawley rat brain to plasma at 30 mg/kg, po measured at 2 hrs post dose by LC/MS-MS analysis; format: ADME, organism-based; details: read-out: BPR; outline: as §1
[19] = biological target: T1, 5-hydroxytryptamine receptor 2B; assay: Intrinsic activity at recombinant human 5-HT2B receptor expressed in HEK293E cells assessed as induction of intracellular Ca2+ levels after 90 secs by Fluo-4-dye based FLIPR assay relative to serotonin; format: functional, cell-based; details: HEK293; outline: as §3
Rattus norvegicus [20] = assay: Antiobesity activity in ad libitum feeding Sprague-Dawley rat model assessed as reduction in food pellet consumption at 10 mg/kg, po administered at 60 mins prior to the onset of the dark cycle followed by incubation for first 8 hrs in light cycle and 12 hrs in dark cycle; format: functional; design: scale not given: the % may be the effect or the level left
Outline: (§4)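 Male Sprague Dawley rats (~225 g; n = 6), trained in operant chambers, dosed orally with compound or vehicle (14% PPG, 1% Tween, 85% water) 60 min before dark onset. Food intake was monitored in individual boxes for 20 h (12 h dark plus first 8 h light). Percent reduction was computed from drug-treated versus vehicle-treated total intake.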

[21] = Drug uptake in Sprague-Dawley rat brain at 30 mg/kg, po measured at 1 hr post dose by LC/MS-MS analysis; format: ADME, organism-based; details: read-out: Drug uptake; outline: as §1
[22] = Plasma concentration in Sprague-Dawley rat at 30 mg/kg, po measured at 1 hr post dose by LC/MS-MS analysis; format: ADME, organism-based; outline: as §1
[23] = Ratio of drug uptake in Sprague-Dawley rat brain to plasma at 30 mg/kg, po measured at 1 hr post dose by LC/MS-MS analysis; format: ADME, organism-based; details: read-out: BPR; outline: as §1
[24] = Agonist activity at recombinant human 5-HT2C receptor D134A mutant expressed in HEK293E cells assessed as induction of intracellular Ca2+ levels after 90 secs by Fluo-4-dye based FLIPR assay; format: cell-based; details: HEK293
Rattus norvegicus [25] = assay: Antiobesity activity in ad libitum feeding Sprague-Dawley rat model assessed as reduction in food intake at 10 mg/kg, po administered at 60 mins prior to the onset of the dark cycle followed by incubation for first 8 hrs in light cycle and 12 hrs in dark cycle; format: functional; design: scale not given: the % may be the effect or the level left; outline: as §4

Structure (SMILES) | EC50 [2] [µM] | EC50 [3] [µM] | Intrinsic activity [4] | EC50 [5] [µM] | remaining at 10 min [6] [%] | remaining at 10 min [7] [%] | further results
Cn1nc(-c2cccc3ccccc23)cc1C(=O)N1CCC(CO)CC1 | > 10 | 0.075 | 1 | 0.006 | 92 | 37 | concentration at 2 h [1]: 0.721 µM; Papp [8]: 588 nm/s; Papp [9]: 613 nm/s; Papp B→A [10]: 168 nm/s; Papp A→B [11]: 323 nm/s; efflux ratio [12]: 0.5; fraction unbound [13]: 0.023; fraction unbound [14]: 0.076; half-life [15]: 36 min; half-life [16]: 8 min; concentration at 2 h [17]: 2.48 µM; Kp at 2 h [18]: 0.3
Cc1sc(-c2cccc3ccccc23)cc1C(=O)N1CCC(CO)CC1 | > 10 | > 10 | 0.8 | 0.047 to 0.119 | 66 | 23 | –
Cc1c(C(=O)NN2CCCCC2)nn(-c2ccc(Cl)cc2Cl)c1-c1ccc(Cl)cc1 [RIMONABANT] | – | – | – | – | – | – | Activity (Rattus norvegicus [20]): 27%
Cn1cc(-c2cccc3ccccc23)cc1C(=O)N1CCC(CO)CC1 | > 10 | > 10 | 1 | 0.041 to 0.045 | 76 | 57 | –
Cc1[nH]c(-c2cccc3ccccc23)cc1C(=O)N1CCC(CO)CC1 | > 10 | > 10 | 0.9 | 0.012 | 76 | 44 | concentration at 1 h [21]: 0.202 µM; Papp [8]: 624 nm/s; Papp [9]: 492 nm/s; Papp B→A [10]: 219 nm/s; Papp A→B [11]: 172 nm/s; efflux ratio [12]: 1.3; fraction unbound [13]: 0.017; fraction unbound [14]: 0.075; half-life [15]: 41 min; half-life [16]: 11 min; concentration at 1 h [22]: 1.14 µM; Kp at 1 h [23]: 0.2
Cc1nc(-c2cccc3ccccc23)sc1C(=O)N1CCOCC1 | > 10 | > 10 | 0.8 | 0.095 to 0.115 | 50 | 6 | –
Cc1nc(-c2cccc3ccccc23)sc1C(=O)N1CCCCC1 | > 10 | > 10 | 1 | 0.024 | 24 | 1 | –
O=C(c1csc(-c2cccc(Cl)c2Cl)n1)N1CCOCC1 | > 10 | > 10 | 0.8 | 0.119 to 0.128 | – | – | EC50 [24]: 0.002 µM
Cc1cc2c(cc1C(F)(F)F)N(C(=O)Nc1ccc(Oc3cccnc3C)nc1)CC2 [SB-243213] | – | – | – | – | – | – | Activity (Rattus norvegicus [25]): 15%
Cc1nc(-c2cccc3ccccc23)sc1C(=O)N(C)Cc1cccnc1 | > 10 | > 10 | 0.8 | 0.012 to 0.015 | 5 | 4 | –
Cc1nn(-c2cccc3ccccc23)nc1C(=O)N1CCC(CO)CC1 | > 10 | > 10 | 1 | 0.334 to 0.385 | 58 | 24 | –
Cc1nc(-c2cccc3ccccc23)sc1C(=O)N1CCc2[nH]cnc2C1 | > 10 | > 10 | 1 | 0.068 | 70 | 15 | –
Cc1cc(-c2cccc3ccccc23)sc1C(=O)N1CCC(CO)CC1 | > 10 | > 5 | 1 | 0.02 | 87 | 20 | –
COCCN(C)C(=O)c1sc(-c2cccc3ccccc23)nc1C | > 10 | > 10 | 0.9 | 0.014 | 28 | 7 | –

More lines, main results first:

EC50 [2] [µM] | EC50 [3] [µM] | Intrinsic activity [4] | EC50 [5] [µM] | remaining at 10 min [6] [%] | remaining at 10 min [7] [%] | Structure (SMILES) | further results
0.003 to 0.006 | 0.151 | 1 | 0.002 | 8 | – | CCn1nc(-c2cccc3cccnc23)cc1-c1cccnn1 | Intrinsic activity [19]: 0.2
> 10 | > 10 | 1 | 0.016 | 88 | 51 | Cc1nn(-c2cccc3ccccc23)cc1C(=O)N1CCC(CO)CC1 | –
> 10 | > 10 | 0.9 | 0.063 to 0.14 | 33 | 24 | Cc1nc(-c2cccc3ccccc23)oc1C(=O)N1CCC(CO)CC1 | –
> 10 | > 10 | 0.8 | 0.043 to 0.123 | – | – | Cc1nc(-c2cccc3ccccc23)sc1C(=O)N1CCN(C)CC1 | EC50 [24]: 0.13 µM
> 10 | > 10 | 1 | 0.381 to 0.575 | 62 | 16 | Cc1oc(-c2cccc3ccccc23)nc1C(=O)N1CCC(CO)CC1 | –
> 10 | > 10 | 0.9 | 0.017 to 0.025 | 50 | 8 | Cc1nc(-c2cccc3ccccc23)sc1C(=O)N1CCCC(O)CC1 (configuration not stated) | –

— ChEMBL document CHEMBL4011636, “Utilization of an Active Site Mutant Receptor for the Identification of Potent and Selective Atypical 5-HT2C Receptor Agonists” (J Med Chem, 2017)
